Legend:
[1] = test system: Human immunodeficiency virus 1; assay: Antiviral activity against HIV1 3B harboring reverse transcriptase Y181C mutant infected in human MT4 cells assessed as protection against virus induced cytotoxicity after 5 days by MTT assay; assay type: functional, cell-based; conditions: Human immunodeficiency virus 1, 3B, MT4, 120 h
In short: (§1)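 MTT cytopathicity assay in MT-4 cells (6 × 10^5 cells/mL). Compounds serially diluted 5-fold in triplicate wells, run in parallel on infected and mock-infected cells. Virus added at 100−300 CCID50 per well. Viability read spectrophotometrically at 540 and 690 nm after 5 days, using the median OD of three wells.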

[2] = Selectivity index, ratio of CC50 for human mock-infected MT4 cells to EC50 for HIV1 3B harboring reverse transcriptase L100I mutant infected in human MT4 cells; assay type: toxicity, cell-based; conditions: MT4 cells (mock-infected for CC50, HIV-1 infected for EC50)
In short: (§2)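 Selectivity index is CC50/EC50. CC50 is the concentration that reduces OD540 of mock-infected MT-4 cells by 50% in the 5-day MTT assay. EC50 is the 50% protection from virus-induced cytopathicity, measured in parallel on infected wells.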

[3] = test system: Human immunodeficiency virus 1; assay: Antiviral activity against HIV1 3B harboring reverse transcriptase F227L/V106A double mutant infected in human MT4 cells assessed as protection against virus induced cytotoxicity after 5 days by MTT assay; assay type: functional, cell-based; conditions: Human immunodeficiency virus 1, 3B, MT4, 120 h
In short: (§3)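 MTT cytopathicity assay in MT-4 cells (6 × 10^5 cells/mL). Compounds serially diluted 5-fold in triplicate wells, run in parallel on infected and mock-infected cells. Virus added at 100−300 CCID50 per well. Viability read spectrophotometrically at 540 and 690 nm after 5 days, using the median OD of three wells. EC50 is the concentration giving 50% protection from viral cytopathogenicity.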

[4] = test system: Human immunodeficiency virus 1; assay: Antiviral activity against HIV1 3B harboring reverse transcriptase E138K mutant infected in human MT4 cells assessed as protection against virus induced cytotoxicity after 5 days by MTT assay; assay type: functional, cell-based; conditions: Human immunodeficiency virus 1, 3B, MT4, 120 h; in short: as §3
[5] = Selectivity index, ratio of CC50 for human mock-infected MT4 cells to EC50 for wild type HIV1 3B harboring reverse transcriptase infected in human MT4 cells; assay type: toxicity, cell-based; conditions: MT4 cells (mock-infected for CC50, HIV-1 infected for EC50); in short: as §2
[6] = Selectivity index, ratio of CC50 for human mock-infected MT4 cells to EC50 for HIV1 RES056 harboring reverse transcriptase K103N/Y181C double mutant infected in human MT4 cells; assay type: toxicity, cell-based; conditions: MT4 cells (mock-infected for CC50, HIV-1 infected for EC50); in short: as §2
[7] = test system: Human immunodeficiency virus 1; assay: Antiviral activity against HIV1 3B harboring reverse transcriptase Y188L mutant infected in human MT4 cells assessed as protection against virus induced cytotoxicity after 5 days by MTT assay; assay type: functional, cell-based; conditions: Human immunodeficiency virus 1, 3B, MT4, 120 h; in short: as §3
[8] = Selectivity index, ratio of CC50 for human mock-infected MT4 cells to EC50 for HIV1 3B harboring reverse transcriptase E138K mutant infected in human MT4 cells; assay type: toxicity, cell-based; conditions: MT4 cells (mock-infected for CC50, HIV-1 infected for EC50); in short: as §2
[9] = test system: Human immunodeficiency virus 1; assay: Antiviral activity against HIV1 3B harboring reverse transcriptase L100I mutant infected in human MT4 cells assessed as protection against virus induced cytotoxicity after 5 days by MTT assay; assay type: functional, cell-based; conditions: Human immunodeficiency virus 1, 3B, MT4, 120 h; in short: as §3
[10] = Cytotoxicity against human mock-infected MT4 cells assessed as reduction in cell viability after 5 days by MTT assay; assay type: toxicity, cell-based
In short: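 Mock-infected MT-4 cells (6 × 10^5 cells/mL at seeding) with serial 5-fold compound dilutions in triplicate wells. Viability read by MTT after 5 days, absorbance at 540 and 690 nm, median OD of three wells. CC50 is the concentration reducing OD540 of mock-infected cells by 50%.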

[11] = test system: Human immunodeficiency virus 1; assay: Antiviral activity against wild type HIV1 3B harboring reverse transcriptase infected in human MT4 cells assessed as protection against virus induced cytotoxicity after 5 days by MTT assay; assay type: functional, cell-based; conditions: Human immunodeficiency virus 1, 3B, MT4, 120 h; in short: as §1
[12] = Selectivity index, ratio of CC50 for human mock-infected MT4 cells to EC50 for HIV1 3B harboring reverse transcriptase F227L/V106A double mutant infected in human MT4 cells; assay type: toxicity, cell-based; conditions: MT4 cells (mock-infected for CC50, HIV-1 infected for EC50); in short: as §2
[13] = test system: Human immunodeficiency virus 1; assay: Antiviral activity against HIV1 3B harboring reverse transcriptase K103N mutant infected in human MT4 cells assessed as protection against virus induced cytotoxicity after 5 days by MTT assay; assay type: functional, cell-based; conditions: Human immunodeficiency virus 1, 3B, MT4, 120 h; in short: as §3
[14] = Selectivity index, ratio of CC50 for human mock-infected MT4 cells to EC50 for HIV1 3B harboring reverse transcriptase K103N mutant infected in human MT4 cells; assay type: toxicity, cell-based; conditions: MT4 cells (mock-infected for CC50, HIV-1 infected for EC50); in short: as §2
[15] = Selectivity index, ratio of CC50 for human mock-infected MT4 cells to EC50 for HIV1 3B harboring reverse transcriptase Y188L mutant infected in human MT4 cells; assay type: toxicity, cell-based; conditions: MT4 cells (mock-infected for CC50, HIV-1 infected for EC50); in short: as §2
[16] = Antiviral activity against HIV2 ROD harboring reverse transcriptase infected in human MT4 cells assessed as protection against virus induced cytotoxicity after 5 days by MTT assay; assay type: functional, cell-based, Human immunodeficiency virus type 2 (ISOLATE ROD); conditions: Human immunodeficiency virus 2, MT4, 120 h; in short: as §3
[17] = Selectivity index, ratio of CC50 for human mock-infected MT4 cells to EC50 for HIV1 3B harboring reverse transcriptase Y181C mutant infected in human MT4 cells; assay type: toxicity, cell-based; conditions: MT4 cells (mock-infected for CC50, HIV-1 infected for EC50); in short: as §2
[18] = Inhibition of recombinant wild type HIV1 reverse transcriptase using DIG-dUTP/biotin-dUTP/dTTP assessed as suppression of biotin-dUTP incorporation after 1 hr by ELISA; design: species or system Human immunodeficiency virus 1
In short: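 Recombinant WT HIV-1 RT in a Roche colorimetric kit: template plus DIG-dUTP, biotin-dUTP and dTTP, ±inhibitor, 1 h at 37 °C. Product captured on streptavidin plate 1 h at 37 °C, anti-DIG-POD 1 h at 37 °C, ABTS developed at 25 °C, read at OD405. IC50 is the concentration inhibiting biotin-dUTP incorporation by 50%.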

Structure (SMILES)	EC50 [1] [nM]	selectivity ratio [2]	EC50 [3] [nM]	EC50 [4] [nM]	selectivity ratio [5]	selectivity ratio [6]	EC50 [7] [nM]	selectivity ratio [8]	EC50 [9] [nM]	CC50 at 120 h [10] [µM]	EC50 [11] [nM]	selectivity ratio [12]	EC50 [13] [nM]	selectivity ratio [14]	selectivity ratio [15]	EC50 [16] [µM]	selectivity ratio [17]	IC50 [18] [nM]
Cc1cc(C)c(Oc2nc(NC3CCN(Cc4ccc([N+](=O)[O-])cc4)CC3)nc3ccsc23)c(C)c1	200	< 1	> 6390	126	201	< 1	262	51	> 6390	6.39	31.8	< 1	53.4	120	24	> 6.39	32	
Cc1cc(C)c(Oc2nc(NC3CCN(Cc4ccc(C(N)=O)cc4)CC3)nc3ccsc23)c(C)c1	42.7	60	107	21.9	896	18	42.6	265	96.1	5.81	6.5	54	8.7	671	136	> 5.81	135	
Cc1cc(C#N)cc(C)c1Oc1nc(NC2CCN(Cc3cccc(C(N)=O)c3)CC2)nc2ccsc12	49.5	> 975	130	13.8	> 19200	1	58.3	> 3510	50	> 48.8	2.5	> 374	10.3	> 4710	> 836	> 48.8	> 984	
Cc1cc(C#N)cc(C)c1Oc1nc(NC2CCN(Cc3cccc(S(N)(=O)=O)c3)CC2)nc2ccsc12	20.9	> 8030	8.5	6.5	> 96000	> 120	12.8	> 35200	28.4	> 228	2.4	> 26700	≤ 7.6	> 30100	> 17800	> 228	> 10900	
Cc1cc(C)c(Oc2nc(NC3CCN(Cc4cccc(C(N)=O)c4)CC3)nc3ccsc23)c(C)c1	183	19	852	51	531	1	234	149	399	7.64	14.4	9	93.8	81	32	> 7.64	41	
Nc1ccn([C@@H]2CS[C@H](CO)O2)c(=O)n1 [LAMIVUDINE]					> 39					> 87.2						8.79		
CCOC(=O)c1ccc(CN2CCC(Nc3nc(Oc4c(C)cc(C#N)cc4C)c4sccc4n3)CC2)cc1	3710	> 20	12800	1020	≥ 1440	1	4670	> 227	11300	≥ 231	161	> 20	511	> 446	> 49	> 231	> 62	
CC(=O)NS(=O)(=O)c1ccc(CN2CCC(Nc3nc(Oc4c(C)cc(C#N)cc4C)c4sccc4n3)CC2)cc1	28.8	> 145	8.8	8.8	> 576	20	13.6	> 340	20.8	> 3.03	5.2	> 340	8.2	> 369	> 222	> 3.03	> 104	
Cc1cc(C#N)cc(C)c1Oc1nc(NC2CCN(Cc3ccc(F)cc3F)CC2)nc2ccsc12					185	< 1				4.08	22					> 4.08		
Cc1cc(C#N)cc(C)c1Oc1nc(Nc2ccc(C#N)cc2)nc(N)c1Br [ETRAVIRINE]			29.4	14.4			20.5		5.4	> 4.59			2.4					11
Cc1cc(C)c(Oc2nc(NC3CCN(Cc4ccc(S(N)(=O)=O)cc4)CC3)nc3ccsc23)c(C)c1	4840	4	4550	5500		< 1	8470	3	4520	16.5	3550	4	4940	3	2	> 16.5	3	
